Reference: ChEMBL document CHEMBL3352265, “Potentially bioactive organotin(IV) compounds: synthesis, characterization, in vitro bioactivities and interaction with SS-DNA” (Eur J Med Chem, 2014)
Activity calls are given as the source filed them. The calls are words filed in the database; no cut-off is given here.

Assays:
Salmonella typhimurium [1] = assay: Antibacterial activity against Salmonella typhimurium ATCC 14028 after 18 hrs by microdilution method; assay type: functional; conditions: Salmonella enterica subsp. enterica serovar Typhimurium
In short: (§1)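 Broth microdilution. Twofold dilutions in culture broth at […]. Each well inoculated with bacterial suspension (10^8 CFU/mL, about 10^5 CFU/well). Sterility control and growth control (broth plus DMSO) included. Incubated at 36 °C for 18 h, in triplicate. MIC taken as the lowest concentration inhibiting growth, given in micrograms per mL.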

[2] = tested on: Agrobacterium tumefaciens; assay: Antitumor activity against Agrobacterium tumefaciens -induced tumor at 1000 ug/ml after 21 days by potato disc bioassay technique; assay type: functional
In short: (§2)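 Potato disc assay with 48 h culture of A. tumefaciens At-10. Inoculum contained compound at […]. Red-skinned potatoes sterilized in 0.1% HgCl2; 8 mm × 4 mm discs placed ten per 1.5% agar plate, […] each. Incubated at 28 °C in the dark for 21 days, in triplicate. Discs stained with Lugol's and tumors counted. Percent inhibition calculated against the negative control.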

Staphylococcus aureus [3] = assay: Antibacterial activity against Staphylococcus aureus ATCC 6538 at 40 mg/mL after 24 hrs by disc diffusion method; assay type: functional
In short: (§3)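 Disc diffusion. Strains grown in nutrient broth at 37 °C for 24 h. 1% culture (about 10^6 CFU/mL) mixed into nutrient agar at 45 °C and poured. 4 mm paper discs received compound at 40 mg/mL stock in DMSO; final concentrations tested were […]. DMSO served as negative control, roxithromycin and cefixime as positive controls. Triplicate plates incubated at 37 °C for 24 h. Complete-inhibition zone diameter (mm) recorded as the mean of 3.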

Aspergillus fumigatus [4] = assay: Antifungal activity against Aspergillus fumigatus FCBP 66 at 40 mg/mL after 7 days by disc diffusion method; assay type: functional
In short: (§4)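 Disc diffusion on SDA. Fungi cultured at 28 °C for 24 h. 4 mm discs received compound at 40 mg/mL stock in DMSO. DMSO served as negative control, terbinafine as positive control. Plates incubated at 28 °C for 7 days. Growth diameter (mm) measured and inhibition calculated against the negative control. MIC taken as the lowest concentration with no growth.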

Aspergillus flavus [5] = assay: Antifungal activity against Aspergillus flavus FCBP 0064 after 7 days by disc diffusion method; assay type: functional, organism-based; in short: as §4
Escherichia coli [6] = assay: Antibacterial activity against Escherichia coli ATCC 15224 after 18 hrs by microdilution method; assay type: functional; in short: as §1
Mucor [7] = assay: Antifungal activity against Mucor FCBP 0400 at 40 mg/mL after 7 days by disc diffusion method; assay type: functional; in short: as §4
[8] = tested on: Agrobacterium tumefaciens; assay: Antitumor activity against Agrobacterium tumefaciens -induced tumor at 100 ug/ml after 21 days by potato disc bioassay technique; assay type: functional; in short: as §2
Escherichia coli [9] = assay: Induction of Escherichia coli pBR322 DNA damage assessed as open circular form at 1 ug/ml after 60 mins by gel electrophoresis
[10] = tested on: Agrobacterium tumefaciens; assay: Antitumor activity against Agrobacterium tumefaciens -induced tumor at 10 ug/ml after 21 days by potato disc bioassay technique; assay type: functional; in short: as §2
[11] = tested on: Bordetella bronchiseptica; assay: Antibacterial activity against Bordetella bronchiseptica ATCC 4617 after 18 hrs by microdilution method; assay type: functional; in short: as §1
Escherichia coli [12] = assay: Antibacterial activity against Escherichia coli ATCC 15224 at 40 mg/mL after 24 hrs by disc diffusion method; assay type: functional; in short: as §3
Salmonella typhimurium [13] = assay: Antibacterial activity against Salmonella typhimurium ATCC 14028 at 40 mg/mL after 24 hrs by disc diffusion method; assay type: functional; conditions: Salmonella enterica subsp. enterica serovar Typhimurium; in short: as §3
Klebsiella aerogenes [14] = assay: Antibacterial activity against Enterobacter aerogenes ATCC 13048 after 18 hrs by microdilution method; assay type: functional, organism-based; in short: as §1
Aspergillus flavus [15] = assay: Antifungal activity against Aspergillus flavus FCBP 0064 at 40 mg/mL after 7 days by disc diffusion method; assay type: functional; in short: as §4
Aspergillus niger [16] = assay: Antifungal activity against Aspergillus niger FCBP 0198 at 40 mg/mL after 7 days by disc diffusion method; assay type: functional; in short: as §4
[17] = tested on: Bordetella bronchiseptica; assay: Antibacterial activity against Bordetella bronchiseptica ATCC 4617 at 40 mg/mL after 24 hrs by disc diffusion method; assay type: functional; in short: as §3
Escherichia coli [18] = assay: Induction of Escherichia coli pBR322 DNA damage assessed as open circular form at 100 ug/ml after 60 mins by gel electrophoresis
Aspergillus niger [19] = assay: Antifungal activity against Aspergillus niger FCBP 0198 after 7 days by disc diffusion method; assay type: functional, organism-based; in short: as §4
Aspergillus fumigatus [20] = assay: Antifungal activity against Aspergillus fumigatus FCBP 66 after 7 days by disc diffusion method; assay type: functional, organism-based; in short: as §4
Escherichia coli [21] = assay: Induction of Escherichia coli pBR322 DNA damage assessed as open circular form at 10 ug/ml after 60 mins by gel electrophoresis
Bacillus spizizenii [22] = assay: Antibacterial activity against Bacillus subtilis ATCC 6633 after 18 hrs by microdilution method; assay type: functional; in short: as §1
Bacillus spizizenii [23] = assay: Antibacterial activity against Bacillus subtilis ATCC 6633 at 40 mg/mL after 24 hrs by disc diffusion method; assay type: functional; in short: as §3
Artemia salina = assay: Cytotoxicity in brine shrimp assessed as mortality after 24 hrs; assay type: functional
Mucor [24] = assay: Antifungal activity against Mucor FCBP 0400 at 40 mg/mL by disc diffusion method; assay type: functional, organism-based; in short: as §4
Escherichia coli [25] = assay: Induction of Escherichia coli pBR322 DNA damage assessed as open circular form at 1000 ug/ml after 60 mins by gel electrophoresis
Staphylococcus aureus [26] = assay: Antibacterial activity against Staphylococcus aureus ATCC 6538 after 18 hrs by microdilution method; assay type: functional; in short: as §1
Klebsiella aerogenes [27] = assay: Antibacterial activity against Enterobacter aerogenes ATCC 13048 at 40 mg/mL after 24 hrs by disc diffusion method; assay type: functional; in short: as §3

Row | Substance | MIC (Salmonella typhimurium [1]) [µg/mL] | Activity [2] [%] | inhibition zone (IZ) (Staphylococcus aureus [3]) [mm] | MIC (Aspergillus flavus [5]) [µg/mL] | MIC (Escherichia coli [6]) [µg/mL] | inhibition zone (IZ) (Mucor [7]) [mm] | Activity [8] [%] | Activity (Escherichia coli [9]) | Activity [10] [%] | inhibition zone (IZ) (Escherichia coli [12]) [mm] | inhibition zone (IZ) (Salmonella typhimurium [13]) [mm] | inhibition zone (IZ) (Aspergillus flavus [15]) [mm] | inhibition zone (IZ) (Aspergillus niger [16]) [mm] | inhibition zone (IZ) [17] [mm] | Activity (Escherichia coli [18]) | MIC (Aspergillus niger [19]) [µg/mL] | MIC (Aspergillus fumigatus [20]) [µg/mL] | Activity (Escherichia coli [21]) | inhibition zone (IZ) (Bacillus spizizenii [23]) [mm] | LD50 (Artemia salina) [µg/mL] | also measured
1 | N-[(2-methoxyphenyl)]-4-oxo-4-[(tributylstannyl)oxy]butanamide | 100 | 87.8 | 12 | 3.12 | 150 | 20 | 72.4 | inactive | 52.3 | 0 | 0 | 32 | 40 | 12 | inactive | 1.56 | 3.12 | inactive | 19 | 0.433 | inhibition zone (IZ) (Aspergillus fumigatus [4]): 32 mm; MIC [11]: 100 µg/mL; MIC (Klebsiella aerogenes [14]): 100 µg/mL; MIC (Bacillus spizizenii [22]): 50 µg/mL; MIC (Mucor [24]): 3.12 µg/mL; Activity (Escherichia coli [25]): inactive; MIC (Staphylococcus aureus [26]): 150 µg/mL; inhibition zone (IZ) (Klebsiella aerogenes [27]): 18 mm
2 | N-[(2-methoxyphenyl)]-4-oxo-4-[(tricyclohexylstannyl)oxy]butanamide | 200 | 80.9 | 0 | 150 | 200 | 18 | 57.4 | inactive | 36.5 | 9 | 8 | 18 | 0 | 0 | inactive | 200 | 150 | inactive | 0 | 0.493 | inhibition zone (IZ) (Aspergillus fumigatus [4]): 16 mm; MIC (Mucor [24]): 150 µg/mL; Activity (Escherichia coli [25]): inactive; inhibition zone (IZ) (Klebsiella aerogenes [27]): 0 mm
3 | N-[(2-methoxyphenyl)]-4-oxo-4-[(triethylstannyl)oxy]butanamide | 6.25 | 84.1 | 28 | 0.78 | 6.25 | 34 | 70.3 | Active | 48.3 | 34 | 26 | 46 | 48 | 38 | Active | 0.78 | 0.78 | Active | 36 | 0.881 | MIC [11]: 6.25 µg/mL; MIC (Klebsiella aerogenes [14]): 6.25 µg/mL; MIC (Bacillus spizizenii [22]): 6.25 µg/mL; MIC (Mucor [24]): 0.78 µg/mL; Activity (Escherichia coli [25]): Active; MIC (Staphylococcus aureus [26]): 50 µg/mL; inhibition zone (IZ) (Klebsiella aerogenes [27]): 22 mm
4 | N-[(2-methoxyphenyl)]-4-oxo-4-[(trimethylstannyl)oxy]butanamide | 25 | 69.9 | 25 | 50 | 25 | 24 | 54.8 | Active | 30.2 | 26 | 23 | 28 | 28 | 26 | Active | 12.5 | 50 | Active | 27 | 1.09 | inhibition zone (IZ) (Aspergillus fumigatus [4]): 22 mm; MIC [11]: 12.5 µg/mL; MIC (Klebsiella aerogenes [14]): 50 µg/mL; MIC (Bacillus spizizenii [22]): 25 µg/mL; MIC (Mucor [24]): 50 µg/mL; Activity (Escherichia coli [25]): Active; MIC (Staphylococcus aureus [26]): 50 µg/mL; inhibition zone (IZ) (Klebsiella aerogenes [27]): 20 mm
